ChEMBL document CHEMBL1250472, “"Clicked" bivalent ligands containing curcumin and cholesterol as multifunctional abeta oligomerization inhibitors: design, synthesis, and biological characterization” (J Med Chem, 2010)
Each block holds one compound with its values, some of them ahead of it. Active and inactive are the calls of the source. The calls are words filed in the database; no cut-off is given here.

Key:
[1] = molecular target: Amyloid-beta precursor protein (Homo sapiens) (UniProt P05067); assay: Inhibition of APP expressed in human MC65 cells assessed as inhibition of amyloid beta oligomer formation at 10 uM by Western blotting after removal of tetracycline
[2] = molecular target: Amyloid-beta precursor protein (Homo sapiens) (UniProt P05067); assay: Inhibition of APP expressed in human MC65 cells assessed as inhibition of amyloid beta 42 oligomerization by transmission electron microscopy; assay type: cell-based
[3] = Cellular uptake in human MC65 cells after 24 hrs by immunocytometry; assay type: ADME, cell-based; conditions: mc65, 24 h
Outline: (§1)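 MC65 cells exposed to compound (10 μM) for 24 h, fixed in 4% paraformaldehyde, permeabilized with 0.1% Triton X-100, DAPI-stained. Compound's own fluorescence located by confocal microscopy (excitation 355 and 494 nm). 1.0 μm optical sections through the cell depth, projected into a composite image.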

MC65 [4] = assay: Antioxidant activity in human MC65 cells assessed as decrease in oxidative stress by DCFH-DA assay; assay type: functional, cell-based
Outline: (§2)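 MC65 cells, 4 × 10^4/well, grown 24 h, then exposed to compounds in Opti-MEM with or without TC for 24 h (blanks with compound only). DCFH-DA loaded at 25 μM final for 30 min at 37 °C, medium replaced, fluorescence read at 485/530 nm. Expressed as % of parallel -TC cultures, n = 5.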

MC65 [5] = assay: Antioxidant activity in human MC65 cells assessed as decrease in lipid peroxidation by DCFH-DA assay; assay type: functional, cell-based; conditions: in the assay text read “intracellular oxidative stress” for “lipid peroxidation”
Outline: as §2

SH-SY5Y [6] = assay: Cytotoxicity against human SH-SY5Y cells after 48 hrs
MC65 [7] = assay: Cytoprotective activity against amyloid-beta oligomer-induced cytotoxicity in human MC65 cells after 72 hrs
SH-SY5Y [8] = assay: Cytoprotective activity against amyloid-beta oligomer-induced cytotoxicity in human SH-SY5Y cells at 16 uM after 48 hrs
SH-SY5Y [9] = assay: Cytoprotective activity against amyloid-beta oligomer-induced cytotoxicity in human SH-SY5Y cells at 2 to 8 uM after 48 hrs
[10] = Cytotoxicity against human MC65 cells after 72 hrs; conditions: mc65, 72 h
[11] = molecular target: Amyloid-beta precursor protein (Homo sapiens) (UniProt P05067); assay: Inhibition of APP expressed in human MC65 cells assessed as inhibition of amyloid beta oligomer formation at 10 uM by Western blotting; assay type: cell-based
Outline: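 MC65 cells, 1 × 10^6/well, exposed to compounds (10 μM) in Opti-MEM with or without TC for 24 h. Lysates (10 μg protein) run on 10-20% tris-tricine SDS-PAGE and blotted with 6E10 (1:2000), HRP secondary, chemiluminescence. Three independent experiments.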

MC65 [12] = assay: Binding affinity to amyloid beta expressed in human MC65 cells after 24 hrs by immunocytometry; assay type: cell-based
Outline: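 MC65 cells, 1 × 10^4/well, given compounds (10 μM) right after TC removal, 24 h. Surface stained with Alexa 488-CTX-B on ice, then fixed in 4% paraformaldehyde and permeabilized with Triton X-100. Stained with A11 oligomer antibody plus Alexa 568 secondary, DAPI counterstain. Confocal imaging; red puncta per cell averaged over five areas.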

MC65 [13] = assay: Binding affinity to cell membrane/lipid raft of human MC65 cells after 24 hrs by immunocytometry; assay type: cell-based
Outline: as §1

Spleen = assay: Toxicity against mouse spleen after 24 hrs; assay type: tissue-based; conditions: in vitro
[14] = Apparent permeability from apical to basolateral side of human Caco-2 cells; assay type: ADME, cell-based
Outline: (§3)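 Caco-2 cells, passages 30-50, grown 21 days on transwell inserts to confluence; TEER >400 ohm·cm² and lucifer yellow permeability <1 × 10^-6 cm/s. Compound at 10 μM added apical or basolateral in HBSS, 37 °C with shaking. Sampling at 30, 60, 120 min, HPLC with fluorescence detection. Permeability calculated by Fick's law; efflux ratio is B-A/A-B.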

[15] = Apparent permeability from basolateral to apical side of human Caco-2 cells; assay type: ADME, cell-based
Outline: as §3

[16] = Cytotoxicity against mouse NK cells after 24 hrs
SH-SY5Y [17] = assay: Cytoprotective activity against amyloid-beta oligomer-induced cytotoxicity in human SH-SY5Y cells after 48 hrs

Chain of Amyloid-beta precursor protein (Homo sapiens) (P05067 whole entry): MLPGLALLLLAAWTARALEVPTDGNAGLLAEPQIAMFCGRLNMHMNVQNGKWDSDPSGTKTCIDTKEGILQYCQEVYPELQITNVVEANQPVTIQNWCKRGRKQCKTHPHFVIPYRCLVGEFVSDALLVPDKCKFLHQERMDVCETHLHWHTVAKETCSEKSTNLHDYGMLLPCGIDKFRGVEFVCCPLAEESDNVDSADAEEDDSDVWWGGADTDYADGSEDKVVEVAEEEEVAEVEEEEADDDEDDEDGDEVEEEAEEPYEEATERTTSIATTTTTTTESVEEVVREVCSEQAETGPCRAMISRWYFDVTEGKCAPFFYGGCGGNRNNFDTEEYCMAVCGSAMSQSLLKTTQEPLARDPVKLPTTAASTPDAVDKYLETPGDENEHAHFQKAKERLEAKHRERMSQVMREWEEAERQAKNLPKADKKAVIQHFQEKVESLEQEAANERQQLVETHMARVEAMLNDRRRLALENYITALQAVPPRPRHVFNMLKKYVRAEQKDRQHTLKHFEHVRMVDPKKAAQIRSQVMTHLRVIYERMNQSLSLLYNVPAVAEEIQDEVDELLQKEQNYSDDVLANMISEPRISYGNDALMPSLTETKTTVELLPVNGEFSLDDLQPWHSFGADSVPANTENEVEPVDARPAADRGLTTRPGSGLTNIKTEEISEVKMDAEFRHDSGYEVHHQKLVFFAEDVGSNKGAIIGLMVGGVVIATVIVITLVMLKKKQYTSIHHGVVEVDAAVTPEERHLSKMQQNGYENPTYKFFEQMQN

inhibition [1]: inactive
SMILES: CCCCNC(=O)CCC(=O)NCCCCCCn1cc(COc2ccc(/C=C/C(O)=C/C(=O)/C=C/c3ccc(O)c(OC)c3)cc2OC)nn1

inhibition [1]: Active
SMILES: COc1cc(/C=C/C(=O)/C(Cc2cn(CCCCNC(=O)CCNC(=O)CO[C@H]3CC[C@@]4(C)C(=CC[C@H]5[C@@H]6CC[C@H]([C@H](C)CCCC(C)C)[C@@]6(C)CC[C@@H]54)C3)nn2)=C(O)/C=C/c2ccc(O)c(OC)c2)ccc1O

inhibition [2]: Active
Drug uptake [3]: Active
inhibition [1]: inactive
SMILES: COc1cc(/C=C/C(=O)CC(=O)/C=C/c2ccc(O)c(OC)c2)ccc1O [CURCUMIN]
Activity (MC65 [4]): Active
Activity (MC65 [5]): Active
Activity (SH-SY5Y [6]): Toxic
Activity (MC65 [7]): Active
Activity (SH-SY5Y [8]): inactive
Activity (SH-SY5Y [9]): Active

inhibition [1]: inactive
SMILES: COc1cc(/C=C/C(=O)/C=C(O)/C=C/c2ccc(OCc3cn(CCCCNC(=O)CO[C@H]4CC[C@@]5(C)C(=CC[C@H]6[C@@H]7CC[C@H]([C@H](C)CCCC(C)C)[C@@]7(C)CC[C@@H]65)C4)nn3)c(OC)c2)ccc1O

inhibition [1]: Active
SMILES: COc1cc(/C=C/C(=O)/C(Cc2cn(CCCCCCNC(=O)CCNC(=O)CO[C@H]3CC[C@@]4(C)C(=CC[C@H]5[C@@H]6CC[C@H]([C@H](C)CCCC(C)C)[C@@]6(C)CC[C@@H]54)C3)nn2)=C(O)/C=C/c2ccc(O)c(OC)c2)ccc1O
Activity [10]: Non-toxic

inhibition [1]: Active
SMILES: COc1cc(/C=C/C(=O)/C=C(O)/C=C/c2ccc(OCc3cn(CCCCNC(=O)CCNC(=O)CCNC(=O)CO[C@H]4CC[C@@]5(C)C(=CC[C@H]6[C@@H]7CC[C@H]([C@H](C)CCCC(C)C)[C@@]7(C)CC[C@@H]65)C4)nn3)c(OC)c2)ccc1O

inhibition [1]: inactive
SMILES: COc1cc(/C=C/C(=O)/C(Cc2cn(CCCCCCNC(=O)CO[C@H]3CC[C@@]4(C)C(=CC[C@H]5[C@@H]6CC[C@H]([C@H](C)CCCC(C)C)[C@@]6(C)CC[C@@H]54)C3)nn2)=C(O)/C=C/c2ccc(O)c(OC)c2)ccc1O

inhibition [1]: Active
SMILES: COc1cc(/C=C/C(=O)/C=C(O)/C=C/c2ccc(OCc3cn(CCCCNC(=O)CCNC(=O)CO[C@H]4CC[C@@]5(C)C(=CC[C@H]6[C@@H]7CC[C@H]([C@H](C)CCCC(C)C)[C@@]7(C)CC[C@@H]65)C4)nn3)c(OC)c2)ccc1O

inhibition [1]: Active
SMILES: COc1cc(/C=C/C(=O)/C=C(O)/C=C/c2ccc(OCc3cn(CCCCCCNC(=O)CCNC(=O)CO[C@H]4CC[C@@]5(C)C(=CC[C@H]6[C@@H]7CC[C@H]([C@H](C)CCCC(C)C)[C@@]7(C)CC[C@@H]65)C4)nn3)c(OC)c2)ccc1O

inhibition [1]: inactive
SMILES: COc1cc(/C=C/C(=O)/C=C(O)/C=C/c2ccc(OCc3cn(CCCCCCNC(=O)CO[C@H]4CC[C@@]5(C)C(=CC[C@H]6[C@@H]7CC[C@H]([C@H](C)CCCC(C)C)[C@@]7(C)CC[C@@H]65)C4)nn3)c(OC)c2)ccc1O

inhibition [1]: inactive
SMILES: COc1cc(/C=C/C(=O)/C(Cc2cn(CCCCNC(=O)CO[C@H]3CC[C@@]4(C)C(=CC[C@H]5[C@@H]6CC[C@H]([C@H](C)CCCC(C)C)[C@@]6(C)CC[C@@H]54)C3)nn2)=C(O)/C=C/c2ccc(O)c(OC)c2)ccc1O

inhibition [11]: Active
inhibition [2]: Active
Papp A→B [14]: 7.1 ×10⁻⁶ cm/s
Papp B→A [15]: 4.7 ×10⁻⁶ cm/s
inhibition [1]: Active
SMILES: COc1cc(/C=C/C(=O)/C(Cc2cn(CCCCCCNC(=O)CCNC(=O)CCNC(=O)CO[C@H]3CC[C@@]4(C)C(=CC[C@H]5[C@@H]6CC[C@H]([C@H](C)CCCC(C)C)[C@@]6(C)CC[C@@H]54)C3)nn2)=C(O)/C=C/c2ccc(O)c(OC)c2)ccc1O
Activity (MC65 [12]): inactive
Activity (MC65 [13]): Active
Activity (Spleen): Toxic
Activity (MC65 [4]): Active
Activity [16]: Non-toxic
Activity (MC65 [7]): Dose-dependent effect
Activity (SH-SY5Y [17]): Active

inhibition [1]: Active
SMILES: COc1cc(/C=C/C(=O)/C(Cc2cn(CCCCNC(=O)CCNC(=O)CCNC(=O)CO[C@H]3CC[C@@]4(C)C(=CC[C@H]5[C@@H]6CC[C@H]([C@H](C)CCCC(C)C)[C@@]6(C)CC[C@@H]54)C3)nn2)=C(O)/C=C/c2ccc(O)c(OC)c2)ccc1O

SMILES: COc1cc(/C=C/C(=O)/C=C(O)/C=C/c2ccc(OCc3cn(CCCCCCNC(=O)CCNC(=O)CCNC(=O)CO[C@H]4CC[C@@]5(C)C(=CC[C@H]6[C@@H]7CC[C@H]([C@H](C)CCCC(C)C)[C@@]7(C)CC[C@@H]65)C4)nn3)c(OC)c2)ccc1O
Activity [10]: Non-toxic

inhibition [1]: inactive
SMILES: CCCCNC(=O)CCC(=O)NCCCCCCn1cc(C/C(C(=O)/C=C/c2ccc(O)c(OC)c2)=C(O)\C=C\c2ccc(O)c(OC)c2)nn1
